In ChEMBL document CHEMBL1153881, “The influence of an ethylene spacer on the 5-HT(1A) and 5-HT(2A) receptor affinity of arylpiperazine derivatives of amides with N-acylated amino acids and 3-differently substituted pyrrolidine-2,5-diones” (Eur J Med Chem, 2009):

Columns and labels:
[1] = molecular target: T1, 5-hydroxytryptamine receptor 1A (Rattus norvegicus, UniProt P19327); assay: Displacement of [3H]8-OH-DPAT from 5HT1A receptor in rat hippocampal membrane; format: cell membranes, Hippocampus
T1 sequence (P19327 whole entry): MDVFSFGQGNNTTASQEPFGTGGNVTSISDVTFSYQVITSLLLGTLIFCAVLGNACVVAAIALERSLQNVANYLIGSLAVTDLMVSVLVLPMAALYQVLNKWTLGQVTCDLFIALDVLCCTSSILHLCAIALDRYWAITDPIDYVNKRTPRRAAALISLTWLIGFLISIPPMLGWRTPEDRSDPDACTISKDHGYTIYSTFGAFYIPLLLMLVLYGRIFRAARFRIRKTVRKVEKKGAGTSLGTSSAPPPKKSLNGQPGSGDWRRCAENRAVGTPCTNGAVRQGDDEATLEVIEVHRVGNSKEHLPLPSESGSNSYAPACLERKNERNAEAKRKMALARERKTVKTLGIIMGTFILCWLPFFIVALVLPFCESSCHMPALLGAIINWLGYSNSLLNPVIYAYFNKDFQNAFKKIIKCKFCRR
Outline: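 Native receptor in rat hippocampal membranes, labelled with [3H]-8-OH-DPAT (170 Ci/mmol) and displaced by the compounds, which were tested without further purification. Screening used two compound concentrations. Full binding curves used 7–9 concentrations, each run in triplicate, and Ki was derived from inhibition of binding.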

[2] = molecular target: 5-hydroxytryptamine receptor 2A (Rattus norvegicus, UniProt P14842); assay: Displacement of [3H]ketanserin from 5HT2A receptor in rat cortical membrane; format: cell membranes
Chain of 5-hydroxytryptamine receptor 2A (P14842 whole entry): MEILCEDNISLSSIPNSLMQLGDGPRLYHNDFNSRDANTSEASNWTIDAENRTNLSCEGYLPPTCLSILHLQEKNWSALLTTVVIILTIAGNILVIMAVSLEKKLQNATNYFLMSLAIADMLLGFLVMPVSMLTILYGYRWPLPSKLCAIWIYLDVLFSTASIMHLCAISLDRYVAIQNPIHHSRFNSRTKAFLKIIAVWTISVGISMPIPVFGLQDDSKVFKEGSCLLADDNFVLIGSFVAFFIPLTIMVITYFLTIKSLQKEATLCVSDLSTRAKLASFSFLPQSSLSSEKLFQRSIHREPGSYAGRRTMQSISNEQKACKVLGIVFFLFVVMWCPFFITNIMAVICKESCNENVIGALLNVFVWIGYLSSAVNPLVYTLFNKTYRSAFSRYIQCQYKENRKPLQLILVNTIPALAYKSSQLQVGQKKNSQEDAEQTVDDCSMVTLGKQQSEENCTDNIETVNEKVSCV

SMILES	Ki [1]	Ki [2]
COc1ccccc1N1CCN(CCCN2C(=O)C[C@H](NC(C)=O)C2=O)CC1	0.48 µM	–
COc1ccccc1N1CCN(CCCN2C(=O)C[C@H](NC(=O)CC3CC4CCC3C4)C2=O)CC1 (stereo partly drawn)	0.04 µM	–
COc1ccccc1N1CCN(CCCN2C(=O)C[C@H](NC(=O)C34CC5CC(CC(C5)C3)C4)C2=O)CC1	0.063 µM	–
COc1ccccc1N1CCN(CCCCN2C(=O)C[C@H](NC(C)=O)C2=O)CC1	0.069 µM	–
COc1ccccc1N1CCN(CCCCNC(=O)[C@@H]2CCCN2C(=O)C23CC4CC(CC(C4)C2)C3)CC1	0.003 µM	0.503 µM
COc1ccccc1N1CCN(CCN2C(=O)C[C@H](NC(=O)C34CC5CC(CC(C5)C3)C4)C2=O)CC1	0.579 µM	4.8 µM
COc1ccccc1N1CCN(CCN2C(=O)CCC2=O)CC1	2.09 µM	17.6 µM
COc1ccccc1N1CCN(CCCNC(=O)[C@@H]2CCCN2C(C)=O)CC1	0.58 µM	3.14 µM
O=C(N[C@H]1CC(=O)N(CCN2CCN(c3cccc(Cl)c3)CC2)C1=O)c1ccccc1	10 µM	1.74 µM
COc1ccccc1N1CCN(CCN2C(=O)CC(NC(C)=O)C2=O)CC1 (stereo not drawn)	7.59 µM	5.68 µM
COc1ccccc1N1CCN(CCNC(=O)[C@@H]2CCCN2C(=O)C23CC4CC(CC(C4)C2)C3)CC1	0.35 µM	1.92 µM
COc1ccccc1N1CCN(CCNC(=O)[C@@H]2CCC(=O)N2C(=O)c2ccccc2)CC1	1.51 µM	8.71 µM
COc1ccccc1N1CCN(CCNC(=O)[C@@H]2CCCN2C(C)=O)CC1	6.6 µM	8.6 µM
COc1ccccc1N1CCN(CCN2C(=O)C[C@H](NC(=O)CC3CC4CCC3C4)C2=O)CC1 (stereo partly drawn)	0.497 µM	12.4 µM
COc1ccccc1N1CCN(CCN2C(=O)CC(C3CCCCC3)C2=O)CC1 (stereo not drawn)	0.024 µM	0.868 µM
COc1ccccc1N1CCN(CCN2C(=O)CC3(CCCCC3)C2=O)CC1	0.0057 µM	0.254 µM

The remaining lines, values ahead:

Ki [1]	Ki [2]	SMILES
0.017 µM	–	COc1ccccc1N1CCN(CCCCNC(=O)[C@@H]2CCC(=O)N2C(=O)C2CCCCC2)CC1
0.019 µM	0.99 µM	COc1ccccc1N1CCN(CCCCNC(=O)[C@@H]2CCCN2C(=O)C2CCCCC2)CC1
0.23 µM	–	COc1ccccc1N1CCN(CCCN2C(=O)C[C@H](NC(=O)C3CCCCC3)C2=O)CC1
3.67 µM	2.12 µM	O=C1CCC(=O)N1CCN1CCN(c2cccc(Cl)c2)CC1
7.44 µM	7.34 µM	COc1ccccc1N1CCN(CCN2C(=O)C[C@H](NC(=O)C3CCCCC3)C2=O)CC1
1 µM	14.9 µM	COc1ccccc1N1CCN(CCNC(=O)[C@@H]2CCC(=O)N2C(=O)C2CCCCC2)CC1
1.73 µM	0.8 µM	O=C(NCCCN1CCN(c2cccc(Cl)c2)CC1)[C@@H]1CCC(=O)N1C(=O)C1CCCCC1
0.36 µM	0.092 µM	O=C(N[C@H]1CC(=O)N(CCCN2CCN(c3cccc(Cl)c3)CC2)C1=O)C1CCCCC1
3.78 µM	1.41 µM	O=C(N[C@H]1CC(=O)N(CCN2CCN(c3cccc(Cl)c3)CC2)C1=O)C1CCCCC1
1.95 µM	1.3 µM	O=C(NCCN1CCN(c2cccc(Cl)c2)CC1)[C@@H]1CCCN1C(=O)c1ccccc1
0.078 µM	0.128 µM	O=C(NCCCCN1CCN(c2cccc(Cl)c2)CC1)[C@@H]1CCCN1C(=O)c1ccccc1
0.227 µM	0.137 µM	O=C1CC(C2CCCCC2)C(=O)N1CCN1CCN(c2cccc(Cl)c2)CC1 (stereo not drawn)
0.111 µM	0.163 µM	O=C(NCCCCN1CCN(c2cccc(Cl)c2)CC1)[C@@H]1CCC(=O)N1C(=O)C1CCCCC1
0.39 µM	–	COc1ccccc1N1CCN(CCCNC(=O)[C@@H]2CCC(=O)N2C(=O)c2ccccc2)CC1
2.01 µM	0.357 µM	O=C(NCCN1CCN(c2cccc(Cl)c2)CC1)[C@@H]1CCCN1C(=O)C1CCCC1
3.55 µM	2.33 µM	COc1ccccc1N1CCN(CCNC(=O)[C@@H]2CCCN2C(=O)C2CCCCC2)CC1
0.0043 µM	0.015 µM	O=C1CC2(CCCCC2)C(=O)N1CCN1CCN(c2cccc(Cl)c2)CC1
8.52 µM	3.26 µM	O=C(NCCN1CCN(c2cccc(Cl)c2)CC1)[C@@H]1CCC(=O)N1C(=O)C1CCCCC1
0.041 µM	0.075 µM	O=C(N[C@H]1CC(=O)N(CCCCN2CCN(c3cccc(Cl)c3)CC2)C1=O)c1ccccc1
